Measured values taken from ChEMBL document CHEMBL6114938, “Design, synthesis, and biological evaluation of pyrazole-ciprofloxacin hybrids as antibacterial and antibiofilm agents against Staphylococcus aureus” (RSC Med Chem, 2025).
In brackets after ≈: the same amount, converted by molar mass. Activity calls are given as the source filed them. The rule behind the calls is not given here.

Tests used:
[1] = tested on: Mycobacterium tuberculosis; experiment: Antimycobacterial activity against Mycobacterium tuberculosis H37Ra ATCC 25177 assessed as inhibition of bacterial growth incubated for 10 days by liquid broth microdilution method; type: functional; conditions: H37Ra ATCC 25177, 240 h, time 10 day
Procedure, shortened: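 Log-phase H37Ra (OD₆₀₀ 0.4–0.6) was grown in 7H9 with D-pantothenic acid, amino acids, 0.2% glycerol, 0.05% Tween 80 and 10% ADS, then diluted to OD₆₀₀ 0.005 (1.0×10⁶ CFU/ml). Compounds were two-fold serially diluted in 7H9, and plates were incubated for 10 days at 37 °C in 5% CO₂. MIC was the lowest concentration without visible turbidity.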

Pseudomonas aeruginosa = experiment: Antibacterial activity against Pseudomonas aeruginosa PAO1 ATCC 15692 assessed as inhibition of bacterial growth incubated for 18 to 24 hrs by two-fold serial dilution method; type: functional; conditions: time 18-24 hrs
Procedure, shortened: (§1)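 Broth microdilution in cation-adjusted Mueller Hinton broth with two-fold serial dilutions. Inoculum came from overnight cultures on Mueller Hinton agar, set to OD600 0.08-0.1 and diluted 100-fold, then added 1:1 to the compound wells. Plates were incubated at 37 °C for 18-24 h and read visually. MIC is the lowest concentration with no turbidity.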

Staphylococcus aureus [2] = experiment: Antibacterial activity against Staphylococcus aureus ATCC 29213 assessed as inhibition of bacterial growth incubated for 18 to 24 hrs by two-fold serial dilution method; type: functional; conditions: time 18-24 hrs; procedure, shortened: as §1
Staphylococcus aureus [3] = experiment: Antibacterial activity against one-step ciprofloxacin resistant mutant of Staphylococcus aureus ATCC 29213 assessed as inhibition of bacterial growth by liquid broth microdilution assay; type: functional
Procedure, shortened: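 One-step ciprofloxacin-resistant mutants were raised by plating log-phase cells adjusted to 10¹⁰ CFU/ml on ciprofloxacin-containing Mueller-Hinton agar for 48 h at 37 °C, then passaging picked colonies on ciprofloxacin plates. Mutants with a more than eightfold rise in ciprofloxacin MIC were kept. MIC was read by broth microdilution: two-fold dilutions in cation-adjusted MHB, and inoculum of OD₆₀₀ 0.08–0.1 diluted hundredfold. Plates ran 18–24 h at 37 °C, and MIC was the lowest concentration with no visible turbidity.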

[4] = Cytotoxicity against human HepG2 cells assessed as reduction in cell viability incubated for 48 hrs by MTT assay; type: toxicity, cell-based
Procedure, shortened: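 MTT viability assay in HepG2 cells seeded at 1000-4000 per well and allowed to adhere overnight. Compounds were tested at 1000-0.78 µg/mL for 48 h in fresh medium. MTT 0.5 mg/mL was added for 4 h at 37 °C, formazan was dissolved in DMSO, and absorbance was read at 570 nm.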

Staphylococcus aureus [5] = experiment: Bactericidal activity against Staphylococcus aureus ATCC 29213 assessed as log reduction in bacterial load at 4X to 8XMIC measured within 9 hrs by time-kill kinetics analysis; type: functional
Procedure, shortened: (§2)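 Time-kill: log-phase cultures at OD600 0.005 were exposed to 1×, 4× and 8× MIC at 37 °C. Viable counts (CFU/ml) were taken by plating 10-fold serial dilutions at 2, 4, 6, 8, 10 and 24 h. Curves plot log10 CFU/ml against time over 24 h.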

Staphylococcus aureus [6] = experiment: Antibiofilm activity against Staphylococcus aureus ATCC 29213 assessed as inhibition of biofilm formation incubated for 24 hrs by crystal violet staining based analysis; type: functional
Procedure, shortened: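 Biofilm formation assay with inoculum at OD600 0.015 from overnight culture. Twelve two-fold dilutions (128 to 0.06 µg/ml) were made in MHB with 2% sucrose in flat-bottom polystyrene wells and incubated at 37 °C for 24 h. Wells were washed with PBS pH 7.4, fixed with methanol, stained with 0.1% crystal violet, eluted with 95% ethanol and read at A595. MBIC50 is the lowest concentration giving ≥50% inhibition versus untreated culture.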

Staphylococcus aureus [7] = experiment: Potency index, ratio of ciprofloxacin MIC to test compound MIC for antibacterial activity against Staphylococcus aureus ATCC 29213; type: functional
Staphylococcus aureus [8] = experiment: Antibacterial activity against Staphylococcus aureus NCTC 4163 assessed as inhibition of bacterial growth incubated for 18 hrs by twofold microdilution method; type: functional
Escherichia coli = experiment: Antibacterial activity against Escherichia coli ATCC 25922 assessed as inhibition of bacterial growth incubated for 18 hrs by twofold microdilution method; type: functional
Staphylococcus aureus [9] = experiment: Antibacterial activity against Staphylococcus aureus ATCC 29213 assessed as inhibition of bacterial growth incubated for 18 hrs by twofold microdilution method; type: functional
Staphylococcus aureus [10] = experiment: Antibacterial activity against Staphylococcus aureus ATCC 25923 assessed as inhibition of bacterial growth incubated for 18 hrs by twofold microdilution method; type: functional
Staphylococcus aureus [11] = experiment: Antibacterial activity against Staphylococcus aureus ATCC 6538 assessed as inhibition of bacterial growth incubated for 18 hrs by twofold microdilution method; type: functional
[12] = tested on: Mycobacterium tuberculosis; experiment: Antimycobacterial activity against Mycobacterium tuberculosis H37Rv ATCC 27294 assessed as inhibition of bacterial growth incubated for 7 days by broth microdilution assay; type: functional; conditions: H37Rv ATCC 27294, 168 h, time 7 day
[13] = target: DNA gyrase (Escherichia coli) (UniProt P0AES6+P0AES4); experiment: Inhibition of Escherichia coli DNA gyrase assessed as reduction in supercoiled state of plasmid using pUC19 plasmid DNA as substrate at 8XMIC incubated for 90 mins by gel electrophoresis analysis; type: protein-complex assay
Staphylococcus aureus [14] = experiment: Bactericidal activity against Staphylococcus aureus ATCC 29213 assessed as log reduction in bacterial load at 1XMIC measured within 9 hrs by time-kill kinetics analysis; type: functional; procedure, shortened: as §2
Staphylococcus aureus [15] = experiment: Bactericidal activity against Staphylococcus aureus ATCC 29213 assessed as log reduction in bacterial load at 4X to 8XMIC measured within 3 hrs by time-kill kinetics analysis; type: functional; procedure, shortened: as §2
Staphylococcus aureus [16] = experiment: Potency index, ratio of ciprofloxacin MBIC50 to test compound MBIC50 for antibiofilm activity against Staphylococcus aureus ATCC 29213; type: functional
Staphylococcus aureus [17] = experiment: Ratio of MIC for antibacterial activity against Staphylococcus aureus ATCC 29213 to MBIC50 for antibiofilm activity against Staphylococcus aureus ATCC 29213; type: functional
Staphylococcus aureus [18] = experiment: Bactericidal activity against Staphylococcus aureus ATCC 29213 assessed as bacterial killing at 8XMIC measured within 6 hrs by time-kill kinetics analysis; type: functional, organism-based; procedure, shortened: as §2

**Q.** For O=C(CN1CCN(c2cc3c(cc2F)c(=O)c(C(=O)O)cn3C2CC2)CC1)Nc1ccc(-n2ccc(-c3ccc(Br)cc3)n2)cc1, which MIC [1] is on record?
**A.** 16 µg/mL (≈ 23.3 µM)

**Q.** What about the MIC (Pseudomonas aeruginosa) of the same compound?
**A.** 128 µg/mL (≈ 187 µM)

**Q.** And the MIC (Staphylococcus aureus [2])?
**A.** 32 µg/mL (≈ 46.7 µM)

**Q.** With NNC(=O)c1ccncc1 [ISONIAZID] as the compound, how does the MIC [1] read?
**A.** 0.034 µg/mL (≈ 0.248 µM)

**Q.** For O=C(CN1CCN(c2cc3c(cc2F)c(=O)c(C(=O)O)cn3C2CC2)CC1)Nc1ccc(-n2ccc(-c3ccc4ccccc4c3)n2)cc1, which MIC [1] is on record?
**A.** 1 µg/mL (≈ 1.52 µM)

**Q.** And the MIC (Pseudomonas aeruginosa)?
**A.** 2 µg/mL (≈ 3.05 µM)

**Q.** And the MIC (Staphylococcus aureus [2])?
**A.** 1 µg/mL (≈ 1.52 µM)

**Q.** Which results are given for COc1ccc(-c2ccn(-c3ccc(NC(=O)CN4CCN(c5cc6c(cc5F)c(=O)c(C(=O)O)cn6C5CC5)CC4)cc3)n2)cc1OC?
**A.** MIC [1]: 16 µg/mL (≈ 24 µM); MIC (Staphylococcus aureus [3]): 0.25 µg/mL (≈ 0.375 µM); MIC (Pseudomonas aeruginosa): 128 µg/mL (≈ 192 µM); CC50 at 48 h [4]: ≥ 592 µg/mL; Activity (Staphylococcus aureus [5]): >=3 log10CFU/ml; MBIC50 (Staphylococcus aureus [6]): 0.3 µg/mL; MIC (Staphylococcus aureus [2]): 0.125 µg/mL (≈ 0.187 µM); Ratio (Staphylococcus aureus [7]): 2

**Q.** With O=C(O)c1cn(C2CC2)c2cc(N3CCN(C(=O)CCl)CC3)c(F)cc2c1=O as the compound, how does the MIC (Staphylococcus aureus [8]) read?
**A.** 0.1 µg/mL (≈ 0.245 µM)

**Q.** What about the MIC (Escherichia coli) of the same compound?
**A.** 0.1 µg/mL (≈ 0.245 µM)

**Q.** And the MIC (Staphylococcus aureus [9])?
**A.** 0.1 µg/mL (≈ 0.245 µM)

**Q.** And the MIC (Staphylococcus aureus [10])?
**A.** 0.1 µg/mL (≈ 0.245 µM)

**Q.** What about the MIC (Staphylococcus aureus [11]) of the same compound?
**A.** 0.1 µg/mL (≈ 0.245 µM)

**Q.** For COc1ccc(-c2ccn(-c3ccc(NC(=O)CN4CCN(c5cc6c(cc5F)c(=O)c(C(=O)O)cn6C5CC5)CC4)cc3)n2)cc1, which MIC [1] is on record?
**A.** 8 µg/mL (≈ 12.6 µM)

**Q.** What about the MIC (Pseudomonas aeruginosa) of the same compound?
**A.** 32 µg/mL (≈ 50.3 µM)

**Q.** What about the MIC (Staphylococcus aureus [2]) of the same compound?
**A.** 4 µg/mL (≈ 6.28 µM)

**Q.** Which MIC [1] does the source give for O=C(CN1CCN(c2cc3c(cc2F)c(=O)c(C(=O)O)cn3C2CC2)CC1)Nc1ccc(-n2ccc(-c3ccccc3Cl)n2)cc1 here?
**A.** 4 µg/mL (≈ 6.24 µM)

**Q.** And the MIC (Pseudomonas aeruginosa)?
**A.** 16 µg/mL (≈ 25 µM)

**Q.** And the MIC (Staphylococcus aureus [2])?
**A.** 1 µg/mL (≈ 1.56 µM)

**Q.** Which results are given for COc1cc(-c2ccn(-c3ccc(NC(=O)CN4CCN(c5cc6c(cc5F)c(=O)c(C(=O)O)cn6C5CC5)CC4)cc3)n2)cc(OC)c1OC?
**A.** MIC [1]: 0.5 µg/mL (≈ 0.718 µM); MIC (Staphylococcus aureus [3]): 1 µg/mL (≈ 1.44 µM); MIC (Pseudomonas aeruginosa): 32 µg/mL (≈ 45.9 µM); CC50 at 48 h [4]: > 1000 µg/mL; MBIC50 (Staphylococcus aureus [6]): 0.52 µg/mL; MIC (Staphylococcus aureus [2]): 0.125 µg/mL (≈ 0.179 µM); Ratio (Staphylococcus aureus [7]): 2

**Q.** For O=C(Nc1ccc(-n2ccc(-c3cc4ccccc4o3)n2)cc1)c1cc([N+](=O)[O-])cc([N+](=O)[O-])c1, which MIC [12] is on record?
**A.** 0.03 µg/mL (≈ 0.0639 µM)

**Q.** For COc1ccccc1-c1ccn(-c2ccc(NC(=O)CN3CCN(c4cc5c(cc4F)c(=O)c(C(=O)O)cn5C4CC4)CC3)cc2)n1, which MIC [1] is on record?
**A.** 4 µg/mL (≈ 6.28 µM)

**Q.** And the inhibition [13]?
**A.** Active

**Q.** What about the Activity (Staphylococcus aureus [14]) of the same compound?
**A.** >=3 log10CFU/ml

**Q.** What about the Activity (Staphylococcus aureus [15]) of the same compound?
**A.** >=3 log10CFU/ml

**Q.** What about the Ratio (Staphylococcus aureus [16]) of the same compound?
**A.** 50

**Q.** What about the MIC (Staphylococcus aureus [3]) of the same compound?
**A.** 0.125 µg/mL (≈ 0.196 µM)

**Q.** And the MIC (Pseudomonas aeruginosa)?
**A.** 64 µg/mL (≈ 101 µM)

**Q.** What about the CC50 at 48 h [4] of the same compound?
**A.** > 1000 µg/mL

**Q.** And the Ratio (Staphylococcus aureus [17])?
**A.** 6

**Q.** What about the MBIC50 (Staphylococcus aureus [6]) of the same compound?
**A.** 0.02 µg/mL

**Q.** What about the MIC (Staphylococcus aureus [2]) of the same compound?
**A.** 0.125 µg/mL (≈ 0.196 µM)

**Q.** And the Ratio (Staphylococcus aureus [7])?
**A.** 2

**Q.** For O=C(CN1CCN(c2cc3c(cc2F)c(=O)c(C(=O)O)cn3C2CC2)CC1)Nc1ccc(-n2ccc(-c3ccccc3)n2)cc1, which MIC [1] is on record?
**A.** 0.5 µg/mL (≈ 0.824 µM)

**Q.** What about the Activity (Staphylococcus aureus [18]) of the same compound?
**A.** Active

**Q.** And the MIC (Staphylococcus aureus [3])?
**A.** 0.5 µg/mL (≈ 0.824 µM)

**Q.** What about the MIC (Pseudomonas aeruginosa) of the same compound?
**A.** 8 µg/mL (≈ 13.2 µM)

**Q.** And the CC50 at 48 h [4]?
**A.** > 1000 µg/mL

**Q.** And the MBIC50 (Staphylococcus aureus [6])?
**A.** 0.27 µg/mL

**Q.** What about the MIC (Staphylococcus aureus [2]) of the same compound?
**A.** 0.125 µg/mL (≈ 0.206 µM)

**Q.** What about the Ratio (Staphylococcus aureus [7]) of the same compound?
**A.** 2

**Q.** With O=C(CN1CCN(c2cc3c(cc2F)c(=O)c(C(=O)O)cn3C2CC2)CC1)Nc1ccc(-n2ccc(-c3ccc(Cl)cc3Cl)n2)cc1 as the compound, how does the MIC [1] read?
**A.** 64 µg/mL (≈ 94.7 µM)

**Q.** What about the MIC (Pseudomonas aeruginosa) of the same compound?
**A.** > 128 µg/mL

**Q.** What about the MIC (Staphylococcus aureus [2]) of the same compound?
**A.** 16 µg/mL (≈ 23.7 µM)
